Experiment [1] has as its target Sodium-dependent dopamine transporter (Rattus norvegicus, UniProt P23977). Kind of experiment: Binding affinity against Dopamine transporter using [125]RTI-55.
For experiment [2], the target named is T1, Muscarinic acetylcholine receptor M1 (Rattus norvegicus, UniProt P08482).
T1 sequence (P08482 whole entry): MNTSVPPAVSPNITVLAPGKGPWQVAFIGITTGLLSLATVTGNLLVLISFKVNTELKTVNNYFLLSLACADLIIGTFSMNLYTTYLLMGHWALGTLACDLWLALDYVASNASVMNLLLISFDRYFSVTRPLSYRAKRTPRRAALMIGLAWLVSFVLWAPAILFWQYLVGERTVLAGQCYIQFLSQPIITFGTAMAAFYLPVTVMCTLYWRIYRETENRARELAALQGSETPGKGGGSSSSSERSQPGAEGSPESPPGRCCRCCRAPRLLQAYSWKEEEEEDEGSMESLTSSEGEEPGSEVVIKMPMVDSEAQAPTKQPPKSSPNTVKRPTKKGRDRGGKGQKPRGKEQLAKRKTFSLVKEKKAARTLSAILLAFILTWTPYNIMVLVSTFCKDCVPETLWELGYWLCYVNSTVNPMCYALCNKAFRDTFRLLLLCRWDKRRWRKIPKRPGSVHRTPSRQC
Kind of experiment: Binding affinity against Muscarinic receptor from rat brain membranes using [3H]pirenzepine. The essentials: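 Male Sprague-Dawley rat brain P2 membranes (without cerebellum and brainstem), 300 μg protein, with 5 nM [3H]pirenzepine and 5 mM MgCl2 in 50 mM Tris-HCl pH 7.4, for 60 min at 37 °C. Nonspecific binding was defined with 10 μM QNB. Nine ligand concentrations (1 nM-10 μM or 10 nM-100 μM) were tested.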

The species entered for experiment [3] is Rattus norvegicus. Kind of experiment: Inhibition of Dopamine reuptake from rat caudate using [3H]DA. The experiment is classed as functional. The procedure, abridged: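 Rat caudate synaptosomes were prepared by homogenization in ice-cold 10% sucrose, and the 1000g supernatant was used. Incubation was with 2 nM [3H]DA (final) in Krebs-phosphate buffer pH 7.4 containing ascorbic acid (1 mg/mL) and pargyline (50 μM), for 20 min at 25 °C. Nonspecific uptake was defined with 1 μM of a DAT inhibitor. Filtration was followed by counting of retained tritium.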

Experiment [4] addresses Sodium-dependent serotonin transporter (Rattus norvegicus, UniProt P31652). Kind of experiment: Binding affinity against serotonin transporter using [125]RTI-55.
For experiment [5], the target named is Monoamine transporters; serotonin & dopamine (Rattus norvegicus) (UniProt P31652+P23977). In words: Ratio of binding affinity against Dopamine to that of serotonin transporter. Type of experiment: protein assay.
Sequence of Monoamine transporters; serotonin & dopamine (Rattus norvegicus) (P23977 whole entry, looked up): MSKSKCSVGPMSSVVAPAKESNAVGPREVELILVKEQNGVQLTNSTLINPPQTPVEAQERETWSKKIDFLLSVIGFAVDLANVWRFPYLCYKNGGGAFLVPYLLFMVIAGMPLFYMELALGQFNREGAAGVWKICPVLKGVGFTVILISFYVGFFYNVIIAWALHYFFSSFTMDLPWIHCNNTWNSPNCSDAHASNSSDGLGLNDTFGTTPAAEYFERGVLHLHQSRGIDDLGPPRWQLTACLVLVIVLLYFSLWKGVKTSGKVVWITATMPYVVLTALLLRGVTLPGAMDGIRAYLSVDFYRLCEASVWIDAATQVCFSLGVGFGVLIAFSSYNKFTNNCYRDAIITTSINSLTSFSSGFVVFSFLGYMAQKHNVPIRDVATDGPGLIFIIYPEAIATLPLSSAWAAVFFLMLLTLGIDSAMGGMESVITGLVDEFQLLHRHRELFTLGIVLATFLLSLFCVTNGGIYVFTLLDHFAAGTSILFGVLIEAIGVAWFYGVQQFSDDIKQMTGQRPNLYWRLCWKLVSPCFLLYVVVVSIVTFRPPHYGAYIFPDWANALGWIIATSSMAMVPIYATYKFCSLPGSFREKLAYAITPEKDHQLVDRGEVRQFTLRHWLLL
Sequence of Monoamine transporters; serotonin & dopamine (Rattus norvegicus) (P31652 whole entry, looked up): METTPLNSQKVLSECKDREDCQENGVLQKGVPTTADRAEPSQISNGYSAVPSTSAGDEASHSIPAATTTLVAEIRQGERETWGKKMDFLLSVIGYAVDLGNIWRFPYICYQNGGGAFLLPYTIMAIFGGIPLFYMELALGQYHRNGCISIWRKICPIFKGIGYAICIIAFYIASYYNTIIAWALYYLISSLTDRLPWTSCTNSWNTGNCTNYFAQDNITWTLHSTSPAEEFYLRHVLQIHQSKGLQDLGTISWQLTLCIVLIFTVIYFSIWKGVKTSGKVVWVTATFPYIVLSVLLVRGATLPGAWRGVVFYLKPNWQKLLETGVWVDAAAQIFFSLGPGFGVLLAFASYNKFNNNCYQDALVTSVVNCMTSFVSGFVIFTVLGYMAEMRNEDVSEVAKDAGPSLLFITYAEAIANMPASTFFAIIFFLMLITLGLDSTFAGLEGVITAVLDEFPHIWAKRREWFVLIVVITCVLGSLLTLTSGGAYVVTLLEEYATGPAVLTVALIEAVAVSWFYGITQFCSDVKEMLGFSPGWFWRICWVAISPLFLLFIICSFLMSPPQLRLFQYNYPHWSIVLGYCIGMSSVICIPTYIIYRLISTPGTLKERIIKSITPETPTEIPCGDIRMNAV
For experiment [6], the species on record is Rattus norvegicus. In words: Inhibition of 5-HT reuptake from whole rat brain minus cerebellum using [3H]5-HT.

Sequence of Sodium-dependent dopamine transporter (P23977 whole entry): as the sequence (P23977 whole entry, looked up) above
Sequence of Sodium-dependent serotonin transporter (P31652 whole entry): as the sequence (P31652 whole entry, looked up) above

By Ki is commonly meant a dissociation constant, usually derived from enzyme kinetics or from competition with a known ligand. Read a high Ki as a looser hold on the target. For `CN1C2CCC1CC(CCOC(c1ccc(F)cc1)c1ccc(F)cc1)C2` (stereo not drawn), the Ki in experiment [1] was found to be 52 µM; in experiment [2], 0.13 µM; in the experiment filed under Rattus norvegicus [3], 0.08 µM; in experiment [4], 4.1 µM. Moreover, the Ratio in experiment [5] was 79.

For `CN1[C@@H]2CC[C@H]1C[C@@H](CCNC(c1ccc(F)cc1)c1ccc(F)cc1)C2`, the inhibition constant (Ki) worked out at 0.63 µM in experiment [2], 0.16 µM in the experiment listed under Rattus norvegicus [3], 30 µM in experiment [4] and 7.1 µM in the experiment listed under Rattus norvegicus [6]. Also, the Ratio in experiment [5] stood at 111.

As for `CN1C2CCC1CC(CCNC(c1ccccc1)c1ccccc1)C2` (stereo not drawn), the Ki in experiment [1] amounted to 3.8 µM; in experiment [2] it was 0.34 µM; in the experiment filed under Rattus norvegicus [3], 1.1 µM; in experiment [4], 43 µM; in the experiment filed under Rattus norvegicus [6] it was 14 µM. In addition, the Ratio in experiment [5] amounted to 11.

Turning to `CN1C2CCC1CC(CC(=O)NC(c1ccc(F)cc1)c1ccc(F)cc1)C2` (stereo not drawn), the Ki amounted to 3.4 µM in experiment [1]; 1.2 µM in experiment [2]; 1.8 µM in the experiment filed under Rattus norvegicus [3]; 69 µM in experiment [4]; 60 µM in the experiment filed under Rattus norvegicus [6]. Also, the Ratio in experiment [5] was 20.

Take `CN1C2CCC1CC(=CC(=O)NC(c1ccc(F)cc1)c1ccc(F)cc1)C2`: the Ki worked out at 2.5 µM in experiment [2], 0.24 µM in the experiment filed under Rattus norvegicus [3], 19 µM in experiment [4] and 17 µM in the experiment listed under Rattus norvegicus [6]. Moreover, the Ratio in experiment [5] is 38.

With `CN1[C@@H]2CC[C@H]1C[C@@H](OC(c1ccccc1)c1ccccc1)C2` [BENZTROPINE], the figures for the Ki in the experiment filed under Rattus norvegicus [3] and in the experiment filed under Rattus norvegicus [6] were 0.13 µM and 18.5 µM, respectively.

With `CN1C2CCC1CC(=CCOC(c1ccc(F)cc1)c1ccc(F)cc1)C2`, the Ki in experiment [1] is 19 µM; in experiment [2] it was 0.2 µM; in the experiment listed under Rattus norvegicus [3], 0.035 µM; in experiment [4], 3.6 µM; in the experiment listed under Rattus norvegicus [6], 5 µM. Also, in experiment [5], the Ratio worked out at 189.

For the molecule `CN1C2CCC1CC(=CCOC(c1ccccc1)c1ccccc1)C2`, the Ki was 0.094 µM in experiment [2], 0.19 µM in the experiment listed under Rattus norvegicus [3], 8.3 µM in experiment [4] and 8.1 µM in the experiment listed under Rattus norvegicus [6]. The Ratio in experiment [5] came out at 64.

Turning to `CN1[C@@H]2CC[C@H]1C[C@@H](CC(=O)NC(c1ccccc1)c1ccccc1)C2`, the Ki in experiment [1] was 30 µM; in experiment [2], 1.2 µM; in the experiment listed under Rattus norvegicus [3] it was 7.9 µM; in experiment [4], 120 µM; in the experiment filed under Rattus norvegicus [6], 100 µM. In addition, in experiment [5], the Ratio was 4.

Take `c1ccc(CCCN2CCN(CCOC(c3ccccc3)c3ccccc3)CC2)cc1`: the Ki in the experiment filed under Rattus norvegicus [3] amounted to 0.0037 µM; in the experiment filed under Rattus norvegicus [6], 0.29 µM.

For `CN1C2CCC1CC(=CC(=O)NC(c1ccccc1)c1ccccc1)C2`, the Ki in experiment [1] was found to be 2.3 µM; in experiment [2], 1.7 µM; in the experiment listed under Rattus norvegicus [3], 0.88 µM; in experiment [4] it was 78 µM; in the experiment filed under Rattus norvegicus [6], 60 µM. The Ratio in experiment [5] turned out to be 34.

For `Fc1ccc(C(OCC[C@H]2C[C@H]3CC[C@@H](C2)N3CCCc2ccccc2)c2ccc(F)cc2)cc1`, the Ki in experiment [1] stood at 19 µM; in experiment [2], 0.17 µM; in the experiment listed under Rattus norvegicus [3], 0.078 µM; in experiment [4], 0.079 µM; in the experiment listed under Rattus norvegicus [6], 0.43 µM. For the same molecule, in experiment [5], the Ratio is 4.

As to `c1ccc(CCCN2[C@@H]3CC[C@H]2C[C@@H](CCOC(c2ccccc2)c2ccccc2)C3)cc1`, the Ki is 28 µM in experiment [1]; 0.078 µM in experiment [2]; 0.12 µM in the experiment filed under Rattus norvegicus [3]; 0.17 µM in experiment [4]; 0.57 µM in the experiment listed under Rattus norvegicus [6]. In addition, in experiment [5], the Ratio amounted to 6.

As for `Fc1ccc(C(OCCN2CCN(CCCc3ccccc3)CC2)c2ccc(F)cc2)cc1` [VANOXERINE], the figures for the Ki in the experiment filed under Rattus norvegicus [3] and in the experiment listed under Rattus norvegicus [6] were 0.0043 µM and 0.073 µM, respectively.

As to `CN1[C@@H]2CC[C@H]1C[C@@H](CCOC(c1ccccc1)c1ccccc1)C2`, the Ki in experiment [2] is 0.056 µM; in the experiment listed under Rattus norvegicus [3], 0.26 µM; in experiment [4], 15 µM; in the experiment filed under Rattus norvegicus [6] it was 12 µM. The Ratio in experiment [5] was 54.

The values above are taken from ChEMBL document CHEMBL1134268, “Synthesis and biological evaluation of tropane-like 1-[2-[bis(4-fluorophenyl)methoxy]ethyl]-4-(3-phenylpropyl)piperazine (GBR 12909) analogues” (J Med Chem, 2001).
